High-throughput results deposited in PubChem BioAssay by Sanford-Burnham Center for Chemical Genomics.
Scp-1 inhibitor: inhibitors of human Scp-1 phosphatase. Q9GZU7. Recombinant Scp1, phosphopeptide, malachite green phosphate absorbance. inhibition, % at 20 µM. hit rate 0.88% among 340,000. AID 493091;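 active = inhibition above about 50% at 20 µM, limit read from the data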
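Test system: SCP-1 phosphatase catalytic domain, residues 76-261 | Compound dosing: One concentration, 20 µM, with 1.0% DMSO | Schedule: 45 min room-temperature reaction, 5 min colour, 30 min stabiliser | Detection: Absorbance at 630 nm | Read-out basis: % inhibition of SCP-1 phosphate liberation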
Rpn11 block: blocks the human proteasome subunit Rpn11. O00487. human 26S proteasome, Ub4-pepOG fluorescence polarization; 20S core pre-blocked with epoxomicin. inhibition, % at 20 µM. hit rate 0.59% among 360,000. AID 588493;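 active = inhibition at 20 µM, scaled to each plate's controls, above about 33%, limit read from the data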
SUMO1 PPI mod: SUMO1-SIM interaction modulation; P63165; SUMO1 binding to a labelled peptide, TR-FRET, 1 h; inhibition, % at 20 µM; hit rate 0.33% among 360,000; AID 602429; in the data active = inhibition above about 37%
Target sequence (P63165 whole entry, looked up): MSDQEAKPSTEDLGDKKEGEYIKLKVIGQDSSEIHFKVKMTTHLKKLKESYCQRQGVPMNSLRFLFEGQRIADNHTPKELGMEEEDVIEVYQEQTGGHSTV
DNMT1 block: DNMT1 (human) enzyme inhibition; P26358; DNMT1 molecular beacon, Hinp1I cleavage, fluorescence; inhibition (reported as % activation of signal), % at 10 µM; hit rate 0.83% among 360,000; in the data active = inhibition above about 50%
LMPTP block: blocks human LMPTP phosphatase | P24666 | recombinant LMPTP-A, OMFP fluorogenic substrate, fluorescence intensity | inhibition, % at 20 µM | hit rate 0.22% among 360,000 | AID 651560;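 active = compounds that cut the enzyme signal by at least half of the control window in the single-dose screen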
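Assay system: LMPTP-A enzyme. Input: 0.625 nM LMPTP-A final. Probe or stimulus: 400 µM OMFP. Compound dosing: single 20 µM dose. Schedule: 50 min dark incubation at room temperature. Detection: fluorescence intensity of OMFP turnover product. Read-out: percent inhibition versus substrate-only and uninhibited controls. Benchmarks: no-enzyme low control, uninhibited high control.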
STEP inh: inhibitors of human striatal-enriched phosphatase STEP; P54829; recombinant STEP, OMFP fluorogenic substrate, fluorescence; inhibition, % at 20 µM; hit rate 0.25% among 360,000;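 active = inhibition at 20 µM, scaled per plate between control wells, above about 37%, limit read from the data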
Target sequence (P54829 whole entry, looked up): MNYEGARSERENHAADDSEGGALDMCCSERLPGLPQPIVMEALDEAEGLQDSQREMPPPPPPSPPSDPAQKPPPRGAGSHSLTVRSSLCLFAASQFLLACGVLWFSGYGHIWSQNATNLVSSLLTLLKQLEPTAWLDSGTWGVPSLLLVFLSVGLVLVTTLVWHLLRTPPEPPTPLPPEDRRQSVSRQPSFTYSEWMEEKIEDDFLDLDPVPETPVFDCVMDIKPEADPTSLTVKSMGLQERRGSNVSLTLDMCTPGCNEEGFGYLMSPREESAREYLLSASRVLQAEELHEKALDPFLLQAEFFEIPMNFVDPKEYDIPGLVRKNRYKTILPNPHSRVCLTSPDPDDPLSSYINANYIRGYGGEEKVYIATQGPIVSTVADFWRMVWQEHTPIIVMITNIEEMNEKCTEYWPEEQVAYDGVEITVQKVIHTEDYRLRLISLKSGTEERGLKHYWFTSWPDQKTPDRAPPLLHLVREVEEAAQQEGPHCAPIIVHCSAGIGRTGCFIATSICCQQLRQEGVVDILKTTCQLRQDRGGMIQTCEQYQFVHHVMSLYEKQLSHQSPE
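Assay system: isolated STEP enzyme / Timing: 20 min at room temperature, dark / Doses: 20 µM, 1% DMSO / Technique: fluorescence intensity, excitation 480 nm, emission 540 nm / Reagent: fluorogenic phosphatase substrate OMFP at 25 µM final / Measure: percent inhibition scaled to no-enzyme and uninhibited-enzyme controls, plate-pattern corrected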
Scp1 confirm: Scp-1 (human) inhibition, single-dose confirmed | hit rate 61% among 2,500 | recombinant SCP-1 catalytic domain, phosphate release, malachite green absorbance | inhibition, % at 20 µM | shares compounds with Scp-1 inhibitor
MG interference: interferes with malachite green readout, flagging false Scp-1 hits | apparent inhibition (interference), % at 20 µM | 2,500 tested, under 10 active | shares compounds with Scp-1 inhibitor | AID 540313 | Colorimetric interference counterscreen, malachite green absorbance 630 nm;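 note: compounds added after enzyme reaction finished so only phosphate colour detection is probed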
Scp-1 Tm shift: validation of human Scp-1 inhibitors by thermal shift binding; shares compounds with Scp-1 inhibitor; Recombinant SCP1, Sypro Orange thermal shift Tm; thermal shift relative to vanadate control, % at 40 µM; hit rate 25% among 1,500; AID 540329;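 active = substances whose mean melting-temperature shift, as a percentage of the reference inhibitor's shift, reaches about 5.3%, limit read from the data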
Hits are given with their value. Hits are enriched below; roughly 2.3% of the tested compounds scored in any of these assays.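 Rule for the calls, unless noted: active = inhibition of at least 30% at 20 µM; inactive = the rest.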

Results for O=C(C1CCN(S(=O)(=O)c2cccc3cccnc23)CC1)N1CCCCC1 ?
Scp-1 inhibitor: inactive; Rpn11 block: inactive; SUMO1 PPI mod: inactive; DNMT1 block: inactive; LMPTP block: inactive; STEP inh: inactive

Results for O=C(Nc1ccc(F)cc1)OCCOc1ccc(Br)cc1 ?
Scp-1 inhibitor: inactive; Rpn11 block: inactive; SUMO1 PPI mod: inactive; DNMT1 block: inactive; LMPTP block: inactive; STEP inh: inactive

What do the screens show for `O=C1CC(=O)Nc2cc(S(=O)(=O)Nc3cccc(C(F)(F)F)c3)ccc2N1`?
Scp-1 inhibitor: inactive; Rpn11 block: inactive; SUMO1 PPI mod: inactive; DNMT1 block: inactive; LMPTP block: inactive; STEP inh: inactive; Scp1 confirm: inactive; MG interference: inactive

Results for COc1cccc(-c2cc(C(F)(F)F)nc(-n3cc(C)cn3)n2)c1 ?
Scp-1 inhibitor: 55.2; Rpn11 block: inactive; SUMO1 PPI mod: inactive; DNMT1 block: inactive; LMPTP block: inactive; STEP inh: inactive; Scp1 confirm: inactive; MG interference: inactive

What do the screens show for `CC(=O)c1cc(CN2CCC(C(=O)Nc3ccc(-n4nc(C)cc4C)cc3)CC2)cs1`?
Scp-1 inhibitor: inactive; Rpn11 block: inactive; SUMO1 PPI mod: inactive; DNMT1 block: inactive; LMPTP block: inactive; STEP inh: inactive

What do the screens show for `COc1ccc(C2C(C#N)=C(N)OC3=C2C(=O)CC(C)(C)C3)c(OC)c1OC` (configuration not stated)?
Scp-1 inhibitor: 51; Rpn11 block: inactive; SUMO1 PPI mod: inactive; DNMT1 block: inactive; LMPTP block: inactive; STEP inh: inactive; Scp1 confirm: inactive; MG interference: inactive

Results for COc1cc(OC)c2ccc(=O)oc2c1C(CC(=O)N1CCCC(C)C1)c1ccc2c(c1)OCO2 (configuration not stated) ?
Scp-1 inhibitor: 55.6; Rpn11 block: inactive; SUMO1 PPI mod: inactive; DNMT1 block: inactive; LMPTP block: inactive; STEP inh: inactive; Scp1 confirm: 54.1; MG interference: inactive; Scp-1 Tm shift: inactive

Results for CCOC(=O)C1ON2CCCCC2C1(O)C(F)(F)F (configuration not stated) ?
Scp-1 inhibitor: inactive; Rpn11 block: inactive; SUMO1 PPI mod: inactive; DNMT1 block: inactive; LMPTP block: inactive; STEP inh: inactive

How did N#Cc1ccc(OCC(=O)Nc2cccc(S(=O)(=O)NC3=NCCCCC3)c2)cc1 do in these assays?
Scp-1 inhibitor: 97; Rpn11 block: inactive; SUMO1 PPI mod: inactive; DNMT1 block: inactive; LMPTP block: inactive; STEP inh: inactive; Scp1 confirm: 50; MG interference: inactive; Scp-1 Tm shift: inactive

What do the screens show for `O=C(Cn1cnc(S(=O)(=O)N2CCCC2)c1)Nc1cccc(F)c1`?
Scp-1 inhibitor: inactive; Rpn11 block: inactive; SUMO1 PPI mod: inactive; DNMT1 block: inactive; LMPTP block: inactive; STEP inh: inactive

Results for C[n+]1ccccc1/C=C/c1ccc(C#N)cc1 ?
Scp-1 inhibitor: 99.0; Rpn11 block: inactive; SUMO1 PPI mod: inactive; DNMT1 block: inactive; LMPTP block: inactive; STEP inh: inactive; Scp1 confirm: 89.3; MG interference: inactive; Scp-1 Tm shift: inactive

Results for CCN(CC)c1ccc(Nc2nc(N3CCOCC3)c3ccccc3n2)cc1 ?
Scp-1 inhibitor: inactive; Rpn11 block: inactive; SUMO1 PPI mod: inactive; DNMT1 block: inactive; LMPTP block: inactive; STEP inh: inactive

Results for CC(=O)/C(C[N+]1(C)CCCCC1)=N\O ?
Scp-1 inhibitor: 105; Rpn11 block: inactive; SUMO1 PPI mod: inactive; DNMT1 block: inactive; LMPTP block: inactive; STEP inh: inactive; Scp1 confirm: 84; MG interference: inactive; Scp-1 Tm shift: inactive

What do the screens show for `CC1CCC(NC(=O)Cn2c(=O)oc3cc(S(=O)(=O)N4CCCC4)ccc32)CC1` (configuration not stated)?
Scp-1 inhibitor: 63; Rpn11 block: inactive; SUMO1 PPI mod: inactive; DNMT1 block: inactive; LMPTP block: inactive; STEP inh: inactive; Scp1 confirm: 44; MG interference: inactive; Scp-1 Tm shift: inactive

How did CC[C@@H](NC(=O)Cn1cc(C)c(=O)[nH]c1=O)c1ccccc1 do in these assays?
Scp-1 inhibitor: inactive; Rpn11 block: inactive; SUMO1 PPI mod: inactive; DNMT1 block: inactive; LMPTP block: inactive; STEP inh: inactive

Results for COC(=O)c1ccccc1NC(=O)c1cc[n+](C)cc1 ?
Scp-1 inhibitor: 51.0; Rpn11 block: inactive; SUMO1 PPI mod: inactive; DNMT1 block: inactive; LMPTP block: inactive; STEP inh: inactive; Scp1 confirm: inactive; MG interference: inactive

Results for Cc1ccc(C)c(OCCn2nnc3ccccc32)c1 ?
Scp-1 inhibitor: inactive; Rpn11 block: inactive; SUMO1 PPI mod: inactive; DNMT1 block: inactive; LMPTP block: inactive; STEP inh: inactive

How did CC(C(=O)Nc1cc([N+](=O)[O-])ccc1Cl)N1CCN(c2ccc(O)cc2)CC1 (configuration not stated) do in these assays?
Scp-1 inhibitor: 57.0; Rpn11 block: inactive; SUMO1 PPI mod: inactive; DNMT1 block: inactive; LMPTP block: inactive; STEP inh: inactive; Scp1 confirm: inactive; MG interference: inactive

Results for CCn1nc([N+](=O)[O-])c2c(-c3nc4ccccc4o3)c(N)n(CCCOC)c2c1=O ?
Scp-1 inhibitor: 84.8; Rpn11 block: inactive; SUMO1 PPI mod: inactive; DNMT1 block: inactive; LMPTP block: inactive; STEP inh: inactive; Scp1 confirm: 78.3; MG interference: inactive; Scp-1 Tm shift: inactive

What do the screens show for `COC(=O)c1sccc1NC(=O)c1ccc(C)o1`?
Scp-1 inhibitor: inactive; Rpn11 block: inactive; SUMO1 PPI mod: inactive; DNMT1 block: inactive; LMPTP block: inactive; STEP inh: inactive

How did CCc1c(C)nc2cc(-c3cccc(Br)c3)[nH]n2c1=O do in these assays?
Scp-1 inhibitor: 93.2; Rpn11 block: inactive; SUMO1 PPI mod: inactive; DNMT1 block: inactive; LMPTP block: inactive; STEP inh: inactive; Scp1 confirm: 62.3; MG interference: inactive; Scp-1 Tm shift: inactive

What do the screens show for `O=C(CCS(=O)(=O)c1ccc(Br)cc1)Nc1ccc(Br)cc1F`?
Scp-1 inhibitor: 56.1; Rpn11 block: inactive; SUMO1 PPI mod: inactive; DNMT1 block: inactive; LMPTP block: inactive; STEP inh: inactive; Scp1 confirm: 53.8; MG interference: inactive; Scp-1 Tm shift: inactive

Results for CSc1ccc(C(=S)N2CCCCCC2)cc1 ?
Scp-1 inhibitor: inactive; Rpn11 block: inactive; SUMO1 PPI mod: inactive; DNMT1 block: inactive; LMPTP block: inactive; STEP inh: inactive
